These results are taken from ChEMBL document CHEMBL4385606, “3,5,7-Substituted Pyrazolo[4,3- d]pyrimidine Inhibitors of Cyclin-Dependent Kinases and Their Evaluation in Lymphoma Models” (J Med Chem, 2019).

The nature of test [1]: Antiproliferative activity against human OCI-Ly2 cells measured after 72 hrs by calcein AM dye-based fluorescence assay. In kind it is functional. The essentials: (§1)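 Cells exposed in triplicate to six concentrations for 72 h; calcein AM added for 1 h, live-cell fluorescence read at 485/538 nm (ex/em). GI50 taken from dose-response curves.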
Test [2] is described as follows: Antiproliferative activity against human Mino cells measured after 72 hrs by calcein AM dye-based fluorescence assay. In kind it is functional. The gist of the method: as §1
The target in test [3] is CDK2/Cyclin A2 (Homo sapiens, UniProt P24941). Briefly: Inhibition of GST-tagged CDK2/Cyclin-A2 (unknown origin) expressed in Escherichia coli using histone H1 as substrate measured in presence of [gamma-33P]ATP.
In test [4] the target is Serine/threonine-protein kinase Chk2 (Homo sapiens, UniProt O96017). Nature of the test: Inhibition of CHK2 (unknown origin).
Serine/threonine-protein kinase Chk2, sequence (O96017 whole entry): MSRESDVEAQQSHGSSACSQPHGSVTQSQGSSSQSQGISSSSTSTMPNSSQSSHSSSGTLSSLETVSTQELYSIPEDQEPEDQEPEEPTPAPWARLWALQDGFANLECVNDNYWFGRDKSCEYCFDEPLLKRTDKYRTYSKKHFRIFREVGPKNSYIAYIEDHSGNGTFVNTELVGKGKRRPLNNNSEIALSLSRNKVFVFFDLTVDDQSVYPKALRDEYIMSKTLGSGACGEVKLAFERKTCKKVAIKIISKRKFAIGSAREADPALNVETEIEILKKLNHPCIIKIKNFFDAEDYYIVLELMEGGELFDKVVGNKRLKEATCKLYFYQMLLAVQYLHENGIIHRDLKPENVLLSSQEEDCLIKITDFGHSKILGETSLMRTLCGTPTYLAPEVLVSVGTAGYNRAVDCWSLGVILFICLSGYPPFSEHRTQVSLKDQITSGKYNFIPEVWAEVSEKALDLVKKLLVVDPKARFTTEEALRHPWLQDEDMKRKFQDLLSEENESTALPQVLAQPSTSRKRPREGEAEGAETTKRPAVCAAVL
Test [5] concerns SUD4. Briefly: Antiproliferative activity against human SUDHL4 cells assessed as growth inhibition measured after 72 hrs by calcein AM dye-based fluorescence assay. In kind it is functional, cell-based. The settings on record: SU-DHL-4, 72 h.
Test [6] in a line: Antiproliferative activity against human Mino cells assessed as growth inhibition measured after 72 hrs by calcein AM dye-based fluorescence assay. It is filed as functional, cell-based. The essentials: as §1
The nature of test [7]: Antiproliferative activity against human UPF1H cells assessed as growth inhibition measured after 72 hrs by calcein AM dye-based fluorescence assay. In kind it is functional, cell-based. The essentials:
as §1

In test [8] the test system is K562. Nature of the test: Antiproliferative activity against human K562 cells assessed as growth inhibition measured after 72 hrs by calcein AM dye-based fluorescence assay. It is filed as functional, cell-based. The note with it: K562, 72 h. The essentials: as §1
Test [9] has as its system THP-1. Nature of the test: Antiproliferative activity against human THP1 cells assessed as growth inhibition measured after 72 hrs by calcein AM dye-based fluorescence assay. In kind it is functional, cell-based. The settings on record: THP-1, 72 h. The essentials: as §1
Test [10] is filed under the species Homo sapiens. Nature of the test: Induction of apoptosis in human Mino cells assessed as decrease in XIAP level at 12.5 nM for 2 to 24 hrs by immunoblotting analysis. In kind it is functional, cell-based. The gist of the method:
(§2)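 Lymphoma cell lines were cultured as the providers instruct and exposed to compound at several doses or for several times. Lysates were run on SDS-PAGE and blotted to nitrocellulose. Blots were blocked, incubated overnight with primary antibodies diluted in PBS with 5% milk and 0.1% Tween 20, then with peroxidase-conjugated secondaries, and detected by chemiluminescence on a CCD camera.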
In general terms: In western blotting, separated proteins are transferred to a membrane and probed.

The target in test [11] is Cyclin-dependent kinase 2 (Homo sapiens) (UniProt P24941). Briefly: Inhibition of CDK2 in human Mino cells assessed as decrease in phosphorylation of RNA polymerase 2 C-terminal domain at Ser 5 residue at 12.5 nM by immunoblotting analysis. In kind it is cell-based. The note with it: TDE = time-dependent effect. The essentials:
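MINO lymphoma cells were treated at 12.5 nM, with time points over 24 h. Lysates were separated by SDS-PAGE and blotted to nitrocellulose. Phospho-RNA polymerase II CTD (Ser2, Ser5) and phospho-Rb (Ser608, Ser780) were probed with primary antibodies overnight and peroxidase-conjugated secondaries. Detection was by chemiluminescence on a CCD camera.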

The subject of test [12] is Mus musculus. Briefly: Ex vivo antitumor activity against Maver1 xenografted NSG mouse assessed as induction of PARP1 cleavage at 10 mg/kg, iv measured after 24 hrs by immunoblotting analysis. In kind it is functional, organism-based. The essentials:
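NSG mice bearing palpable s.c. tumors received a single i.v. dose (5 or 10 mg/kg) and were euthanized after 24 h. Excised tumors were filtered through 45 µm nylon mesh, lysed and run on SDS-PAGE, transferred to nitrocellulose, probed overnight with primary antibodies in PBS with 5% milk and 0.1% Tween 20, then peroxidase secondaries, with chemiluminescent detection.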

Test [13] deals with Mus musculus. Briefly: Ex vivo antitumor activity against patient derived VFN-M1 cells xenografted NSG mouse assessed as down regulation of XIAP expression at 10 mg/kg, iv measured after 24 hrs by immunoblotting analysis. In kind it is functional, organism-based. The gist of the method: (§3)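 Female NSG mice, 8-12 weeks old, implanted s.c. with lymphoma cells. Once tumors were palpable, mice received a single tail-vein i.v. dose (5 or 10 mg/kg) of compound dissolved in PBS. Mice were euthanized 24 h later. Tumors were excised, filtered through 45 µm nylon mesh and lysed, then proteins were analysed by immunoblotting.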

In test [14] the test system is Maver1. Nature of the test: Induction of apoptosis in human Maver1 cells assessed as induction of PARP1 cleavage at 1.5 to 12.5 nM after 24 hrs by immunoblot analysis. In kind it is functional, cell-based. The gist of the method:
as §2

The test system of test [15] is Mus musculus. Nature of the test: Ex vivo antitumor activity against human Mino cells xenografted NSG mouse decrease in phosphorylation of RNA polymerase 2 C-terminal domain at Ser 5 residue at 5 to 10 mg/kg, iv measured after 24 hrs by immunoblotting analysis. In kind it is functional, organism-based. The gist of the method:
as §3
A general note: In xenograft studies the graft and the host belong to different species.

Each structure is given as a SMILES string. Activity calls are given as the source filed them. The rule behind the calls is not given here.

One may read the GI50 as the concentration at which growth is held to half of that of the control. As usually defined, the IC50 is the midpoint of a concentration-inhibition curve. Take `CC(C)c1n[nH]c2c(NCc3ccc(-c4ccccn4)cc3)nc(SCCN)nc12`: the GI50 in [1] was 28 nM; in [2] it was 41 nM; in test [5], 15 nM; in [6], 16 nM; in test [7], 25 nM; in test [8], 36 nM. The GI50 in [9] was 19 nM. For the same compound, the IC50 is 6 nM in test [3]; 525 nM in test [4]; 16 nM in [6]; 25 nM in test [7]; 36 nM in test [8]; 19 nM in test [9]. Also, the outcome in test [10], in test [12], in [13], in [14] and in test [15] was Active. Moreover, the inhibition entry in [11] is “Tde”.
